EC50 data for 18 molecules are collected here from ChEMBL document CHEMBL3632609, “Hederagenin as a triterpene template for the development of new antitumor compounds” (Eur J Med Chem, 2015).

Common to all, as to assay type: functional, cell-based
One assay concerns MCF7. Briefly: Cytotoxicity against human MCF7 cells assessed as cell survival after 96 hrs by sulforhodamine B assay. Conditions: MCF7, 96 h. The method in brief:
(§1)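 Cells in exponential growth were seeded at densities that avoided confluence and, after 24 h, exposed to serial compound dilutions (0-30 μM, DMSO ≤0.5% final) for 96 h. Cells were then fixed with 10% TCA at 4 °C, washed with water, and stained with 0.4% SRB for about 20 min. Excess dye was removed with 1% acetic acid, bound dye was taken up in 10 mM Tris base, and absorbance was read at 570 nm.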
For orientation: Sulforhodamine B stains cellular protein and so reports cell mass.

The test system of another assay is A549. Briefly: Cytotoxicity against human A549 cells assessed as cell survival after 96 hrs by sulforhodamine B assay. Conditions: A549, 96 h. The essentials: as §1
In the next assay the test system is A2780. Briefly: Cytotoxicity against human A2780 cells assessed as cell survival after 96 hrs by sulforhodamine B assay. Conditions: A2780, 96 h. The essentials: as §1
The next assay has as its system HT-29. Kind of assay: Cytotoxicity against human HT-29 cells assessed as cell survival after 96 hrs by sulforhodamine B assay. Conditions: HT-29, 96 h. The essentials:
as §1

Assay [1] in a line: Cytotoxicity against human 518A2 cells assessed as cell survival after 96 hrs by sulforhodamine B assay. Conditions: 518A2, 96 h. The method in brief:
as §1

The next assay deals with 8505C. Kind of assay: Cytotoxicity against human 8505C cells assessed as cell survival after 96 hrs by sulforhodamine B assay. The essentials: as §1

As usually defined, the EC50 is the concentration that produces a half-maximal response.

For the molecule `CC1(C)CC[C@]2(C(=O)On3nnc4ccccc43)CC[C@]3(C)C(=CC[C@@H]4[C@@]5(C)CC[C@H](O)[C@@](C)(CO)[C@@H]5CC[C@]43C)[C@@H]2C1`, the 50% effective concentration (EC50) turned out to be 7.7 µM with MCF7; 9.5 µM in the assay with A549; 8.8 µM in the assay on A2780; 11.2 µM with HT-29; 8.6 µM in assay [1]; 9.5 µM in the assay with 8505C.
As for `CC1(C)CC[C@]2(C(=O)OCc3c(F)c(F)c(F)c(F)c3F)CC[C@]3(C)C(=CC[C@@H]4[C@@]5(C)CC[C@H](O)[C@@](C)(CO)[C@@H]5CC[C@]43C)[C@@H]2C1`, the EC50 in the assay with MCF7 is 16.5 µM; in the assay with A549, 14.8 µM; with A2780 it was 13.1 µM; in the assay with HT-29, 16.1 µM; in assay [1], 12.9 µM; with 8505C it was 14.1 µM.
Take `CC1(C)CC[C@]2(C(=O)OCc3ccccc3Cl)CC[C@]3(C)C(=CC[C@@H]4[C@@]5(C)CC[C@H](O)[C@@](C)(CO)[C@@H]5CC[C@]43C)[C@@H]2C1`: the EC50 in the assay on MCF7 was 12.7 µM; with A549, 13.6 µM; in the assay on A2780, 13.6 µM; in the assay on HT-29 it was 13.5 µM; in assay [1] it was 11.7 µM; in the assay with 8505C, 9.5 µM.
`CC1(C)CC[C@]2(C(=O)OCc3ccc([N+](=O)[O-])cc3)CC[C@]3(C)C(=CC[C@@H]4[C@@]5(C)CC[C@H](O)[C@@](C)(CO)[C@@H]5CC[C@]43C)[C@@H]2C1`: the half-maximal effective concentration (EC50) in the assay on MCF7 was found to be 7.8 µM; with A549 it was 6.5 µM; in the assay with A2780, 7.8 µM; in the assay on HT-29, 7.8 µM; in assay [1] it was 8.4 µM; in the assay on 8505C, 6.1 µM.
Consider `CC1(C)CC[C@]2(C(=O)OCc3ccccc3)CC[C@]3(C)C(=CC[C@@H]4[C@@]5(C)CC[C@H](O)[C@@](C)(CO)[C@@H]5CC[C@]43C)[C@@H]2C1`, for which the EC50 turned out to be 7.9 µM in the assay on MCF7; 7 µM in the assay on A549; 9.7 µM in the assay with A2780; 9.5 µM in the assay with HT-29; 7.8 µM in assay [1]; 7.6 µM in the assay on 8505C.
In the case of `CC1(C)CC[C@]2(C(=O)OCCCN3C(=O)c4ccccc4C3=O)CC[C@]3(C)C(=CC[C@@H]4[C@@]5(C)CC[C@H](O)[C@@](C)(CO)[C@@H]5CC[C@]43C)[C@@H]2C1`, the EC50 is 9 µM with MCF7; 11.4 µM in the assay with A549; 12.1 µM in the assay with A2780; 13.4 µM with HT-29; 8.7 µM in assay [1]; 10.3 µM with 8505C.
With `CC1(C)CC[C@]2(C(=O)OCc3c(Cl)cccc3Cl)CC[C@]3(C)C(=CC[C@@H]4[C@@]5(C)CC[C@H](O)[C@@](C)(CO)[C@@H]5CC[C@]43C)[C@@H]2C1`, the EC50 with MCF7 was found to be 12.7 µM; in the assay on A549, 12.9 µM; in the assay on A2780, 14.4 µM; in the assay with HT-29 it was 13.3 µM; in assay [1] it was 9.2 µM; in the assay with 8505C, 9.4 µM.
`C#CCOC(=O)[C@]12CCC(C)(C)C[C@H]1C1=CC[C@@H]3[C@@]4(C)CC[C@H](O)[C@@](C)(CO)[C@@H]4CC[C@@]3(C)[C@]1(C)CC2`: the half-maximal effective concentration (EC50) in the assay with MCF7 stood at 15.4 µM; in the assay on A549, 15.9 µM; in the assay with A2780, 17 µM; with HT-29, 17.7 µM; in assay [1], 12.4 µM; with 8505C it was 13.2 µM.
In the case of `CC1(C)CC[C@]2(C(=O)OCc3c(F)cccc3F)CC[C@]3(C)C(=CC[C@@H]4[C@@]5(C)CC[C@H](O)[C@@](C)(CO)[C@@H]5CC[C@]43C)[C@@H]2C1`, the EC50 in the assay on MCF7 turned out to be 10.2 µM; in the assay on A549 it was 11.7 µM; with A2780 it was 11.6 µM; in the assay on HT-29, 12 µM; in assay [1] it was 7.5 µM; in the assay on 8505C it was 8.7 µM.
For `CC1(C)CC[C@]2(C(=O)OCc3cccc(Cl)c3)CC[C@]3(C)C(=CC[C@@H]4[C@@]5(C)CC[C@H](O)[C@@](C)(CO)[C@@H]5CC[C@]43C)[C@@H]2C1`, the EC50 in the assay on MCF7 was 13 µM; with A549, 13 µM; in the assay on A2780, 13.8 µM; in the assay with HT-29 it was 14.8 µM; in assay [1], 11.7 µM; in the assay on 8505C, 11.9 µM.
For `CC1(C)CC[C@]2(C(=O)O)CC[C@]3(C)C(=CC[C@@H]4[C@@]5(C)CC[C@H](O)[C@@](C)(CO)[C@@H]5CC[C@]43C)[C@@H]2C1` [HEDERAGENIN], the EC50 with MCF7 turned out to be 25.7 µM; in the assay with A549 it was 29 µM; in the assay with A2780 it was 19.9 µM; in the assay on HT-29, 50 µM; in assay [1] it was 34.9 µM; in the assay on 8505C it was 38 µM.
As for `CC1(C)CC[C@]2(C(=O)OCc3ccc(F)cc3F)CC[C@]3(C)C(=CC[C@@H]4[C@@]5(C)CC[C@H](O)[C@@](C)(CO)[C@@H]5CC[C@]43C)[C@@H]2C1`, the EC50 with MCF7 turned out to be 11.5 µM; in the assay with A549, 11.4 µM; in the assay with A2780, 12.9 µM; with HT-29, 13 µM; in assay [1], 9.5 µM; in the assay on 8505C, 8 µM.
Turning to `CC1(C)CC[C@]2(C(=O)OCc3ccccc3F)CC[C@]3(C)C(=CC[C@@H]4[C@@]5(C)CC[C@H](O)[C@@](C)(CO)[C@@H]5CC[C@]43C)[C@@H]2C1`, the EC50 was determined as 12.5 µM in the assay with MCF7; 13.2 µM in the assay with A549; 13.4 µM in the assay with A2780; 13.2 µM with HT-29; 10 µM in assay [1]; 11.2 µM in the assay with 8505C.
In the case of `Cc1ccc(COC(=O)[C@]23CCC(C)(C)C[C@H]2C2=CC[C@@H]4[C@@]5(C)CC[C@H](O)[C@@](C)(CO)[C@@H]5CC[C@@]4(C)[C@]2(C)CC3)cc1`, the 50% effective concentration (EC50) in the assay with MCF7 was determined as 13.7 µM; with A549 it was 13.7 µM; with A2780, 14.7 µM; in the assay on HT-29, 14.8 µM; in assay [1], 11.8 µM; with 8505C, 8.8 µM.
On to `CC1(C)CC[C@]2(C(=O)OCc3ccccc3[N+](=O)[O-])CC[C@]3(C)C(=CC[C@@H]4[C@@]5(C)CC[C@H](O)[C@@](C)(CO)[C@@H]5CC[C@]43C)[C@@H]2C1`, for which the EC50 was 10.2 µM in the assay on MCF7; 10.9 µM with A549; 12.9 µM with A2780; 12.8 µM with HT-29; 10.3 µM in assay [1]; 8.8 µM in the assay on 8505C.
`CC1(C)CC[C@]2(C(=O)OCc3cccc(Br)c3)CC[C@]3(C)C(=CC[C@@H]4[C@@]5(C)CC[C@H](O)[C@@](C)(CO)[C@@H]5CC[C@]43C)[C@@H]2C1`: the half-maximal effective concentration (EC50) in the assay with MCF7 turned out to be 14.2 µM; in the assay with A549 it was 14.2 µM; in the assay with A2780, 14.6 µM; in the assay with HT-29, 15.3 µM; in assay [1] it was 13.8 µM; in the assay on 8505C, 13.7 µM.
For `COc1cc(COC(=O)[C@]23CCC(C)(C)C[C@H]2C2=CC[C@@H]4[C@@]5(C)CC[C@H](O)[C@@](C)(CO)[C@@H]5CC[C@@]4(C)[C@]2(C)CC3)cc(OC)c1`, the EC50 in the assay on MCF7 was 13.4 µM; with A549, 14 µM; in the assay on A2780, 13.5 µM; with HT-29 it was 14 µM; in assay [1], 12.7 µM; in the assay on 8505C it was 12.8 µM.
Turning to `C#CCNC(=O)[C@]12CCC(C)(C)C[C@H]1C1=CC[C@@H]3[C@@]4(C)CC[C@H](O)[C@@](C)(CO)[C@@H]4CC[C@@]3(C)[C@]1(C)CC2`, the concentration giving a half-maximal response (EC50) with MCF7 came out at 17 µM; with A549 it was 16.8 µM; in the assay on A2780, 14.8 µM; with HT-29, 17.3 µM; in assay [1] it was 21.6 µM; in the assay with 8505C, 22.1 µM.
